In the library only some 1.9% were active in any assay of this set; here they are far more common.
NPY Y2 blocker: NPY-Y2 receptor antagonists, primary screen, cell-based; NPY-Y2 expressing cells, antagonist mode; inhibition, % at 2.7 µM; 0.99% of 140,000 active; AID 793, 2007;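 also: 0% = vehicle with agonist challenge and 100% = reference antagonist with challenge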
Target sequence (P49146 whole entry, looked up): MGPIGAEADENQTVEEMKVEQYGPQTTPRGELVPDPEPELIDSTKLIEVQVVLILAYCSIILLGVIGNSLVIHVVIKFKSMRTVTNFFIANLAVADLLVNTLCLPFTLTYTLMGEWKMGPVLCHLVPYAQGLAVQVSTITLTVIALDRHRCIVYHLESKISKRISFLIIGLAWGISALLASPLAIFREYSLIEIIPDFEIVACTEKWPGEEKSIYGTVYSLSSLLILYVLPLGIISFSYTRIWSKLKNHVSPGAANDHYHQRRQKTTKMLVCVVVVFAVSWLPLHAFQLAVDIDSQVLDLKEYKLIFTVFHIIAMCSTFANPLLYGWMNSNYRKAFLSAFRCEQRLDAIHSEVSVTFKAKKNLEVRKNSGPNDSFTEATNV
NPY-Y2 PAM-ag: NPY-Y2 potentiators or agonists, primary screen, cell-based | Neuropeptide Y receptor type 2 (Homo sapiens), P49146 | cells expressing NPY-Y2, potentiator/agonist read-out | activation, % at 3.6 µM | 0.45% of 220,000 active; in the data active = activation above about 27%;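 also: cells stimulated with NPY near EC25 plus isoproterenol at EC100; 0% = vehicle plus submaximal agonist and 100% = vehicle plus saturating agonist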
NPY-Y1 PAM-ag: NPY-Y1 receptor potentiators or agonists, primary screen, cell-based. Neuropeptide Y receptor type 1 (Homo sapiens), P25929. NPY-Y1 expressing cells, potentiator/agonist activation. activation, % at 3.6 µM. 0.37% of 220,000 active; in the data active = activation above about 33%, passing the limit was not always enough;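 also: cells stimulated with NPY at EC10 then isoproterenol at EC100; 0% = low agonist plus stimulus and 100% = saturating agonist plus stimulus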
NPY-Y1 antag: NPY-Y1 receptor antagonists, primary screen, cell-based; Neuropeptide Y receptor type 1 (Homo sapiens), P25929; 1% of 200,000 active; inhibition, % at 3.6 µM; HEK293-CNG Y1 cells, membrane potential fluorescence; NPY at EC95, then isoproterenol; AID 1040, 2008;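 active = inhibition above the campaign mean inhibition of all tested compounds plus 3 SD, cut at about 20% in these data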;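 also: 0% = DMSO wells given NPY plus isoproterenol and 100% = isoproterenol alone without NPY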
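Material: HEK293 Y1/CNG channel cell line; also added: NPY (25 nM), isoproterenol (1 µM), Ro 20-1724 (25 µM); doses: one concentration, 3.6 µM, in 0.4% DMSO; schedule: compound incubation 1 h at room temperature, readout 45 min post-stimulation; technique: membrane potential fluorescence; measure: fluorescence ratio normalized to % inhibition between controls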
NPY-Y1 ant conf: NPY-Y1 receptor antagonists, retest of hits, confirmation, HEK293-CNG cells, membrane potential fluorescence, triplicate | shares compounds with NPY-Y1 antag | cAMP; NPY challenge against isoproterenol-raised cAMP | inhibition, % at 3.6 µM | 21% of 1,200 active; in the data active = inhibition above about 20%;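 also: 0% = vehicle with agonist plus stimulus and 100% = stimulus alone without agonist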
NPY2 antag ctr: NPY-Y2 receptor antagonists, selectivity check, confirmation, counter-screen for NPY-Y1 antagonist project, HEK293-CNG cells, membrane potential fluorescence, triplicate; shares compounds with NPY-Y1 antag; antagonism; cells given NPY, then isoproterenol; inhibition, % at 3.6 µM; 28% of 1,200 active; AID 1255, 2008;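 also: 0% = DMSO with agonist challenge and 100% = reference antagonist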
An asterisk follows results filed as active; ! = not confirmed by another sample. Rule as the data show it, unless noted: active = inhibition above about 17%; inactive = the rest.

For CC1(C)C(C=C(Cl)Cl)C1C(=O)Nc1ccc([N+](=O)[O-])cc1 (centres undefined) the results were NPY Y2 blocker -2, NPY-Y2 PAM-ag 21, NPY-Y1 PAM-ag 26 and NPY-Y1 antag -5.
For CC1=CC(C)(C)n2c(O)c(N=N)c3cc(C)cc1c32 the results were NPY Y2 blocker 11, NPY-Y2 PAM-ag -5, NPY-Y1 PAM-ag -59, NPY-Y1 antag 23*, NPY-Y1 ant conf 14 and NPY2 antag ctr 22*.
`O=C(NC1CCCC1)C(c1ccco1)N(Cc1ccccc1)C(=O)c1csnn1` (centres undefined) gave NPY Y2 blocker 14, NPY-Y2 PAM-ag -1, NPY-Y1 PAM-ag 0, NPY-Y1 antag 30*, NPY-Y1 ant conf 4 and NPY2 antag ctr 5.
C=CCOc1ccccc1CN1CCC(CO)(CCOc2ccccc2)CC1 was read as NPY-Y2 PAM-ag -41, NPY-Y1 PAM-ag -34, NPY-Y1 antag 27*, NPY-Y1 ant conf 10 and NPY2 antag ctr 17.
For Cc1cc(C)c(C)c(OC(=O)c2sc(Cl)nc2C)c1 the results were NPY Y2 blocker 4, NPY-Y2 PAM-ag -5, NPY-Y1 PAM-ag -4 and NPY-Y1 antag 2.
Screening O=C(NCCN1C(=O)S/C(=C\c2ccccc2F)C1=O)C1CCN(S(=O)(=O)c2cccs2)CC1 returned NPY Y2 blocker 15, NPY-Y2 PAM-ag -4, NPY-Y1 PAM-ag 3, NPY-Y1 antag 20*, NPY-Y1 ant conf 9 and NPY2 antag ctr 10.
For O=C1c2cccc3c(N4CCCCC4)ccc(c23)C(=O)N1c1ccc(O)cc1 the results were NPY-Y2 PAM-ag -18, NPY-Y1 PAM-ag -21, NPY-Y1 antag 22*, NPY-Y1 ant conf 15 and NPY2 antag ctr 20*.
O=C(Nc1nnc(C2=COCCO2)o1)c1ccc(Cc2ccccc2)cc1 was read as NPY-Y2 PAM-ag -47, NPY-Y1 PAM-ag -43, NPY-Y1 antag 22*, NPY-Y1 ant conf 11 and NPY2 antag ctr 5.
`O=[N+]([O-])c1ccc(C2CCCC/C2=N\OCc2cccc(F)c2)c([N+](=O)[O-])c1` (centres undefined) gave NPY Y2 blocker 0, NPY-Y2 PAM-ag -12, NPY-Y1 PAM-ag -37, NPY-Y1 antag 31*, NPY-Y1 ant conf 11 and NPY2 antag ctr 11.
`COC(=O)c1ccccc1NC(=O)NCc1ccncc1` gave NPY-Y2 PAM-ag 0, NPY-Y1 PAM-ag -12 and NPY-Y1 antag 4.
`N#Cc1c(N)nc2c(c1-c1ccc(F)cc1)c(=O)nc1sccn12` gave NPY-Y2 PAM-ag 2, NPY-Y1 PAM-ag 2, NPY-Y1 antag 47*, NPY-Y1 ant conf -1 and NPY2 antag ctr 4.
CC(=O)OCC[N+](C)(C)C was read as NPY Y2 blocker 3, NPY-Y2 PAM-ag -20, NPY-Y1 PAM-ag -75, NPY-Y1 antag 27*, NPY-Y1 ant conf 29* and NPY2 antag ctr 18*!.
Screening CCCCCCCn1c(=N)n(CC(O)c2ccco2)c2ccccc21 (centres undefined) returned NPY-Y2 PAM-ag -34, NPY-Y1 PAM-ag -12, NPY-Y1 antag 33*, NPY-Y1 ant conf 24* and NPY2 antag ctr 23*.
For CC(CCc1ccccc1)NC(=O)CN1CCN(c2ccc(O)cc2)CC1 (centres undefined) the results were NPY-Y2 PAM-ag 6, NPY-Y1 PAM-ag 15 and NPY-Y1 antag -5.
Screening CCCCCc1ccc(OCCOCCn2c[n+](C)c3ccccc32)c(CCCCC)c1 returned NPY-Y2 PAM-ag -4, NPY-Y1 PAM-ag -38, NPY-Y1 antag 35*, NPY-Y1 ant conf 42* and NPY2 antag ctr 23*.
CN(C)c1ccc(/C=N/N=C(N)N)cc1[N+](=O)[O-] was read as NPY-Y2 PAM-ag -12, NPY-Y1 PAM-ag 4 and NPY-Y1 antag 0.
CC(C)c1ccc(C(=O)NNC(=O)C2CC=CCC2C(=O)O)cc1 (centres undefined) was read as NPY Y2 blocker 1, NPY-Y2 PAM-ag -7, NPY-Y1 PAM-ag 0 and NPY-Y1 antag 11.
Screening Cc1cc(C)n(-c2nnc(C)n2/N=C/c2ccco2)n1 returned NPY Y2 blocker -1, NPY-Y2 PAM-ag -7, NPY-Y1 PAM-ag 4 and NPY-Y1 antag -3.
For COc1ccc(CCNc2ccc(N3C(=O)CC(C)C3=O)cc2[N+](=O)[O-])cc1 (centres undefined) the results were NPY-Y2 PAM-ag -16, NPY-Y1 PAM-ag -4 and NPY-Y1 antag 4.
For Cc1cc(S(=O)(=O)NCC(C)C)ccc1OCC(=O)NCc1ccco1 the results were NPY-Y2 PAM-ag 4, NPY-Y1 PAM-ag -13 and NPY-Y1 antag -1.
For Cc1ccsc1-c1nc(CSCC(=O)NCc2ccc3c(c2)OCO3)c(C)o1 the results were NPY Y2 blocker 4, NPY-Y2 PAM-ag -16, NPY-Y1 PAM-ag -5, NPY-Y1 antag 21*, NPY-Y1 ant conf 11 and NPY2 antag ctr 8.
CCOC(=O)c1c(C)n(-c2ccc(C)cc2)c2ccc(OCC(O)CNCC3CCCO3)cc12 (centres undefined) was read as NPY-Y2 PAM-ag -36, NPY-Y1 PAM-ag -124, NPY-Y1 antag 59*, NPY-Y1 ant conf 62* and NPY2 antag ctr 72*.
Screening CCOC(=O)c1c(CSc2ccc(C)cc2)n(C)c2cc(Br)c(O)c(CN(C)C)c12 returned NPY-Y2 PAM-ag -100, NPY-Y1 PAM-ag -78, NPY-Y1 antag 75*, NPY-Y1 ant conf 60* and NPY2 antag ctr 72*.
Cc1ccc(CNc2ccc(Cl)cc2[N+](=O)[O-])cc1 was read as NPY Y2 blocker 5, NPY-Y2 PAM-ag -18, NPY-Y1 PAM-ag -18, NPY-Y1 antag 24*, NPY-Y1 ant conf 8 and NPY2 antag ctr 12.
For Cc1ccc(C(=O)NCCc2cccc(Cl)c2)cc1[N+](=O)[O-] the results were NPY Y2 blocker 3, NPY-Y2 PAM-ag 3, NPY-Y1 PAM-ag -11 and NPY-Y1 antag 4.
For CC(C)CC1NC(=O)N(Cc2nc3ccccc3s2)C1=O (centres undefined) the results were NPY-Y2 PAM-ag 1 and NPY-Y1 PAM-ag 8.
`CC(C(=O)Nc1c2c(cc3c1CCC3)CCC2)N1CCCC1` (centres undefined) gave NPY Y2 blocker 10, NPY-Y2 PAM-ag -15, NPY-Y1 PAM-ag -37, NPY-Y1 antag 20*, NPY-Y1 ant conf 13 and NPY2 antag ctr 8.
For Cc1cc(=O)[nH]c(SCC(=O)N(CCC#N)c2ccccc2)c1C#N the results were NPY-Y2 PAM-ag -6, NPY-Y1 PAM-ag 15 and NPY-Y1 antag 11.
Screening Cc1cc2nc(SCCOC(=O)Nc3ccccc3)nc(C)c2cc1C returned NPY Y2 blocker 6, NPY-Y2 PAM-ag -3, NPY-Y1 PAM-ag -32, NPY-Y1 antag 23*, NPY-Y1 ant conf 4 and NPY2 antag ctr 14.
